Active and inactive are the calls of the source. The rule behind the calls is not given here.
How the values were obtained:
[1] = biological target: T1, 3-oxoacyl-acyl-carrier protein reductase (Plasmodium falciparum) (UniProt Q965D6); assay: Inhibition of Plasmodium falciparum recombinant FabG at 20 ug/mL by spectrophotometric analysis
T1 sequence (whole entry): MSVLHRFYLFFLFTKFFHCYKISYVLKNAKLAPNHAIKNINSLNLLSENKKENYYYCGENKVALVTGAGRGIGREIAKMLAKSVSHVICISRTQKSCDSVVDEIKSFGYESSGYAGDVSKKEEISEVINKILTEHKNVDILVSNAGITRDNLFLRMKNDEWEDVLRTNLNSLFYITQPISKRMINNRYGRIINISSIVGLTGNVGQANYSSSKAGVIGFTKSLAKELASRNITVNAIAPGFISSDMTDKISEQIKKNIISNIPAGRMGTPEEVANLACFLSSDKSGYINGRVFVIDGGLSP

[2] = Inhibition of Plasmodium falciparum recombinant FabI at 20 ug/mL by spectrophotometric analysis
Leishmania donovani [3] = assay: Ratio of miltefosine IC50 to compound IC50 for Leishmania donovani (MHOM/ET/67/L82) amastigotes
[4] = system: Trypanosoma brucei rhodesiense; assay: Trypanocidal activity against Trypanosoma brucei rhodesiense STIB 900 after 72 hrs; format: functional, organism-based; details: STIB 900, 72 h
Method in brief: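 Bloodstream forms (10^4 per well) in MEM with 25 mM HEPES, extra glucose, non-essential amino acids, 2-mercaptoethanol, pyruvate and 15% heat-inactivated horse serum; seven 3-fold dilutions from 90 to 0.12 µg/mL, 72 h at 37 °C, 5% CO2. Resazurin added for 2–4 h, fluorescence at ex 536/em 588 nm; melarsoprol as standard.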

L6 = assay: Cytotoxicity against rat L6 cells after 72 hrs by Alamar blue assay; format: cell-based; details: l6, 72 h
Method in brief: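 4 × 10^4 L6 cells per well in RPMI 1640 with 10% FBS and L-glutamine, exposed 72 h to seven 3-fold dilutions (90–0.12 µg/mL). Resazurin (Alamar Blue) added for 2 h, fluorescence read at ex 536/em 588 nm.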

Trypanosoma cruzi = assay: Trypanocidal activity against trypomastigote form of Trypanosoma cruzi Tulahuen infected in rat L6 cells after 96 hrs; format: functional, organism-based; details: L6, 96 h
Method in brief: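 L6 cells seeded at 2000 per well in RPMI 1640 with 10% FBS, 2 mM L-glutamine; after 24 h, 5000 trypomastigotes of the LacZ-expressing C2C4 line added. After 48 h, medium replaced with seven 3-fold dilutions (90–0.12 µg/mL) for 96 h.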

Leishmania donovani [5] = assay: Antileishmanial activity against Leishmania donovani (MHOM/ET/67/L82) amastigotes after 72 hrs; format: functional, organism-based; details: MHOM/ET/67/L82, 72 h
[6] = biological target: T2, Fatty acid synthase (Plasmodium falciparum) (UniProt Q965D7); assay: Inhibition of Plasmodium falciparum recombinant FabZ at 20 ug/mL by spectrophotometric analysis
T2 sequence (whole entry): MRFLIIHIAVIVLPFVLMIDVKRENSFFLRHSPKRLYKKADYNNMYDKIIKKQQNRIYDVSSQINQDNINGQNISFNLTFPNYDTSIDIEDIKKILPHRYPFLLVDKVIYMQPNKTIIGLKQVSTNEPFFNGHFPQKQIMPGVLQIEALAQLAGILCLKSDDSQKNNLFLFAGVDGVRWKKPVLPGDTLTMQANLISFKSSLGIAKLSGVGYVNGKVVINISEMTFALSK

Plasmodium falciparum = assay: Antimalarial activity against chloroquine and pyrimethamine-resistant Plasmodium falciparum K1 assessed as inhibition of [3H]hypoxanthine incorporation after 48 hrs by scintillation counting; format: functional, organism-based
Method in brief: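 K1 strain (chloroquine- and pyrimethamine-resistant) cultured in RPMI 1640 with 5% Albumax II, 0.2% w/v glucose, 0.03% L-glutamine. Two-fold dilution series from DMSO stocks, final DMSO ≤0.25%. 48 h at 37 °C, then 0.1 µCi [3H]-hypoxanthine added and incubated 24 h more. Freeze-stopped at -80 °C, harvested onto glass fiber filters, scintillation counted. IC50 calculated. Chloroquine as standard.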

For `CC[C@@H](C(=O)C[C@@H](C)C1=C(O)C(=O)[C@@H]2C3=CC[C@H]4C[C@@H](O[C@@H]5O[C@H](C(=O)OC)[C@@H](O)[C@H](O[C@@H]6OC[C@@H](O)[C@H](O)[C@H]6O)[C@H]5O)CC[C@]4(C)[C@H]3CC[C@]12C)C(C)C` [METHYL ESTER PANDAROSIDE G], which Activity [1] is on record?
The Activity was “inactive”.

And the Activity [2]?
The Activity was “inactive”.

What about the “Ratio IC50” value (Leishmania donovani [3]) of the same compound?
The value was 10.

What about the IC50 [4] of the same compound?
The IC50 was 0.038 µM.

What about the Activity (L6) of the same compound?
Its Activity is 0.22 µM.

And the IC50 (Trypanosoma cruzi)?
The IC50 was 0.77 µM.

What about the IC50 (Leishmania donovani [5]) of the same compound?
The IC50 was 0.051 µM.

What about the Activity [6] of the same compound?
The Activity was “inactive”.

And the IC50 (Plasmodium falciparum)?
Its IC50 is 0.39 µM.

With `CC[C@@H](C(=O)C[C@@H](C)C1=C(O)C(=O)[C@@H]2[C@@H]3CC[C@H]4C[C@@H](O[C@@H]5O[C@H](C(=O)O)[C@@H](O)[C@H](O[C@@H]6OC[C@@H](O)[C@H](O)[C@H]6O)[C@H]5O)CC[C@]4(C)[C@H]3CC[C@]12C)C(C)C` [PANDAROSIDE H] as the compound, how does the Activity [1] read?
Its Activity is “inactive”.

What about the Activity [2] of the same compound?
The Activity was “inactive”.

What about the IC50 [4] of the same compound?
Its IC50 is 68.4 µM.

And the Activity (L6)?
The Activity was over 120 µM.

And the IC50 (Trypanosoma cruzi)?
Its IC50 is over 120 µM.

What about the IC50 (Leishmania donovani [5]) of the same compound?
The IC50 was 46.7 µM.

What about the Activity [6] of the same compound?
Its Activity is “inactive”.

What about the IC50 (Plasmodium falciparum) of the same compound?
The IC50 was 22.8 µM.

Which Activity [1] does the source give for `CC[C@@H](C(=O)C[C@@H](C)C1=C(O)C(=O)[C@@H]2[C@@H]3CC[C@H]4C[C@@H](O[C@@H]5O[C@H](C(=O)O)[C@@H](O[C@H]6O[C@H](C)[C@@H](O)[C@H](O)[C@@H]6O)[C@H](O)[C@H]5O)CC[C@]4(C)[C@H]3CC[C@]12C)C(C)C` [PANDAROSIDE I] here?
Its Activity is “inactive”.

What about the Activity [2] of the same compound?
Its Activity is “inactive”.

And the IC50 [4]?
The IC50 was 19.2 µM.

And the Activity (L6)?
Its Activity is over 120 µM.

And the IC50 (Trypanosoma cruzi)?
Its IC50 is 70.8 µM.

And the IC50 (Leishmania donovani [5])?
The IC50 was 36 µM.

What about the Activity [6] of the same compound?
The Activity was “inactive”.

And the IC50 (Plasmodium falciparum)?
Its IC50 is over 25 µM.

Reference: ChEMBL document CHEMBL1212832, “Antiprotozoal steroidal saponins from the marine sponge Pandaros acanthifolium” (J Nat Prod, 2010)
